# Laboratory results as given in ChEMBL document CHEMBL1765011, “Synthesis and c-Met kinase inhibition of 3,5-disubstituted and 3,5,7-trisubstituted quinolines: identification of 3-(4-acetylpiperazin-1-yl)-5-(3-nitrobenzylamino)-7- (trifluoromethyl)quinoline as a novel anticancer agent” (J Med Chem, 2011).
# pIC50: −log10 of the molar value.
# Columns and labels:
# [1] = target: T1, Hepatocyte growth factor receptor (Homo sapiens, UniProt P08581); experiment: Inhibition of purified recombinant c-Met after 60 mins by ELISA
# T1 sequence (P08581 whole entry): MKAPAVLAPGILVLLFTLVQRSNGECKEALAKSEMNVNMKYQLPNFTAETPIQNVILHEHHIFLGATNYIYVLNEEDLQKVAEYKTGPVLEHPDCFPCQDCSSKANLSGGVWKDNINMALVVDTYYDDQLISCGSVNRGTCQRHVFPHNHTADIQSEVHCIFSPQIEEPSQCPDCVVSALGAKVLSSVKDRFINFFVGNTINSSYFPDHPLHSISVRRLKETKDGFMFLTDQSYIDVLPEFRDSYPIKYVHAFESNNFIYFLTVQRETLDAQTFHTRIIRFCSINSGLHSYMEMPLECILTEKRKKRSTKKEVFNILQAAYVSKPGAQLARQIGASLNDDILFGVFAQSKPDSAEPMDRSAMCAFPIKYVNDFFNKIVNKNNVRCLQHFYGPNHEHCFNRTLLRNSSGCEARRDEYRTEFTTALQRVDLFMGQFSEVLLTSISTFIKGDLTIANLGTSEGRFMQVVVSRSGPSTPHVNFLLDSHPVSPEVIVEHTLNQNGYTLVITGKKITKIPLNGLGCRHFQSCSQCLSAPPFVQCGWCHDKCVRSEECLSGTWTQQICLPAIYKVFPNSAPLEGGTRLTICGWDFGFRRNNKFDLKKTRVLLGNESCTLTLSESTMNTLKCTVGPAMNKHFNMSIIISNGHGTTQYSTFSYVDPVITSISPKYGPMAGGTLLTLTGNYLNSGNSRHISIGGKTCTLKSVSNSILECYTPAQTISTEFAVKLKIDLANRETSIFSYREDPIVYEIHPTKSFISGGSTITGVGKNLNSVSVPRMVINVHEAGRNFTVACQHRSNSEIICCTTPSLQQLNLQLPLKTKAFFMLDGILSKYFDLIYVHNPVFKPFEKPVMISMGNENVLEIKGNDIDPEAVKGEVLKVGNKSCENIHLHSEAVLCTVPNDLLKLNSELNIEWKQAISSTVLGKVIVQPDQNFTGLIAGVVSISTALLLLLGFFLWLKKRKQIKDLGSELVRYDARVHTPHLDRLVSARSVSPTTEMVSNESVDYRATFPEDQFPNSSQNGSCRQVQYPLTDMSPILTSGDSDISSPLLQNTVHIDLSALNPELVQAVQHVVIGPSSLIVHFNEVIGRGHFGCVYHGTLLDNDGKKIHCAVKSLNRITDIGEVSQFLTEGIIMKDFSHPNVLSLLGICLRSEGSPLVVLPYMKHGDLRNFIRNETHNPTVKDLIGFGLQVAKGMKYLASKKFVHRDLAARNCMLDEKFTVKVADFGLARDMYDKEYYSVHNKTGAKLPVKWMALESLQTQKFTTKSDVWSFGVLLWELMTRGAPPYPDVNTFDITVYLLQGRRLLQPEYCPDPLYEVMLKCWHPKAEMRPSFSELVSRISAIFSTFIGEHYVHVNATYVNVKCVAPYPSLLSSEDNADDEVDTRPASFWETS
# [2] = target: T1, Hepatocyte growth factor receptor; experiment: Inhibition of purified recombinant c-Met at 10 uM after 60 mins by ELISA
# NIH3T3 [3] = experiment: Antiproliferative activity against mouse NIH/3T3 cells after 72 hrs; type: functional, cell-based; settings: NIH3T3, 72 h
# Method in brief: (§1)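 Cells were seeded and exposed next day to a range of compound concentrations for 72 h. Proliferation was read by sulforhodamine B or MTT assay, and IC50 derived.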
# MCF7 = experiment: Antiproliferative activity against human MCF7 cells after 72 hrs; settings: MCF7, 72 h
# SNU-5 = experiment: Antiproliferative activity against human SNU5 cells after 72 hrs; settings: SNU-5, 72 h
# BaF3 [4] = experiment: Antiproliferative activity against mouse BAF3 cells expressing TPR-Met after 72 hrs in absence of IL-3; type: functional, cell-based; settings: BaF3, 72 h; method in brief: as §1
# NIH3T3 [5] = experiment: Antiproliferative activity against mouse NIH/3T3 cells expressing TPR-Met after 72 hrs; type: functional, cell-based; settings: NIH3T3, 72 h; method in brief: as §1
# MDA-MB-231 = experiment: Antiproliferative activity against human MDA-MB-231 cells after 72 hrs; settings: MDA-MB-231, 72 h
# NCI-H441 = experiment: Antiproliferative activity against human NCI-H441 cells after 72 hrs; settings: NCI-H441, 72 h
# BXPC-3 = experiment: Antiproliferative activity against human BxPC3 cells after 72 hrs; settings: BXPC-3, 72 h
# SNU1 = experiment: Antiproliferative activity against human SNU1 cells after 72 hrs; settings: SNU1, 72 h
# MKN-45 = experiment: Antiproliferative activity against human MKN45 cells after 72 hrs; settings: MKN-45, 72 h
# NCI-H1993 = experiment: Antiproliferative activity against human NCI-H1993 cells after 72 hrs; settings: NCI-H1993, 72 h
# BaF3 [6] = experiment: Antiproliferative activity against mouse BAF3 cells expressing TPR-Met after 72 hrs in presence of IL-3; type: functional, cell-based; settings: BaF3, 72 h; method in brief: as §1
# [7] = target: Hepatocyte growth factor receptor (Mus musculus) (UniProt P16056); experiment: Inhibition of TPR-MET autophosphorylation in mouse NIH3T3 cells after 4 hrs by Western blotting; type: cell-based
# Chain of Hepatocyte growth factor receptor (Mus musculus) (P16056 whole entry): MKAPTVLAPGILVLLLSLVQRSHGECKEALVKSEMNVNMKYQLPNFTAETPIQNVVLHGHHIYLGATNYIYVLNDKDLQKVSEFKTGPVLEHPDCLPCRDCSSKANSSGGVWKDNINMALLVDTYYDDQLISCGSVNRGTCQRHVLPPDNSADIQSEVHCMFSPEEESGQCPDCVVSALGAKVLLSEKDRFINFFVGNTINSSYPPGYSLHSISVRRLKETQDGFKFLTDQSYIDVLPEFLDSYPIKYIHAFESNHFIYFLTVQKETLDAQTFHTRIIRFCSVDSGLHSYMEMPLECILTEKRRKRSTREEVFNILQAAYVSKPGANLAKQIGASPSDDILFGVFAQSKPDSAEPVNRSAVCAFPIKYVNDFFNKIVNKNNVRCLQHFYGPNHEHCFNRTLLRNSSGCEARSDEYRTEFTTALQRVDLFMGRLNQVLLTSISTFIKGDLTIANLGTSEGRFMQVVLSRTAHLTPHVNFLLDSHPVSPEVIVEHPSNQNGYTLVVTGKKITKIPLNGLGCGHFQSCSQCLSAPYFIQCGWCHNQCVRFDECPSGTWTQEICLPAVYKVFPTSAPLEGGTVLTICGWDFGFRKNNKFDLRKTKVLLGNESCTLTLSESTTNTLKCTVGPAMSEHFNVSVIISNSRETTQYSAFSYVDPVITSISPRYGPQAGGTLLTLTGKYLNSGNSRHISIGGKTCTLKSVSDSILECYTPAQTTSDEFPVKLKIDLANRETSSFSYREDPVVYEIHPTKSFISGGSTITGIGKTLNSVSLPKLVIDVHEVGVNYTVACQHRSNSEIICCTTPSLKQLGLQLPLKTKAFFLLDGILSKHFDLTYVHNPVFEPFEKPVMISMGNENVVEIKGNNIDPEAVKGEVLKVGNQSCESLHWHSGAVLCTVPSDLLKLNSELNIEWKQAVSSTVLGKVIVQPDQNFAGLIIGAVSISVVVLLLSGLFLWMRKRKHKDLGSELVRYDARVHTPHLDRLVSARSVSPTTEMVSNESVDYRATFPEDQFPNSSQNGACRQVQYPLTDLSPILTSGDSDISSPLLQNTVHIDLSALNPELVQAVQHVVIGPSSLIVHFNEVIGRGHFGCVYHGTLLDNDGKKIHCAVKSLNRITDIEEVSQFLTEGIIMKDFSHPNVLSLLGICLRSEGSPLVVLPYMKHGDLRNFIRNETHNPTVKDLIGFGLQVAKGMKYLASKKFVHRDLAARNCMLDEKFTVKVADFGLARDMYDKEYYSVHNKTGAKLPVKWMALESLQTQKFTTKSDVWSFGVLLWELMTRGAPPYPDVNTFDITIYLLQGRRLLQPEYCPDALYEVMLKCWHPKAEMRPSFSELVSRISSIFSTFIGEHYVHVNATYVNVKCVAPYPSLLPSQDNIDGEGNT
# Method in brief: (§2)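 Exponentially growing cells were treated with compound for 4 h at 37 °C and lysed in SDS sample buffer. Lysates were run on 10% SDS-PAGE and blotted to nitrocellulose. Blots were probed for phospho-c-Met and total c-Met, with GAPDH as loading control, and detected by ECL.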
# [8] = target: Hepatocyte growth factor receptor (Mus musculus) (UniProt P16056); experiment: Inhibition of TPR-MET autophosphorylation in mouse BaF3 cells after 4 hrs by Western blotting; type: cell-based; method in brief: as §2
# [9] = Clearance in mouse at 10 mg/kg, iv; type: ADME, organism-based; design: dose 10 mg/kg, route intravenous; settings: in vivo
# Method in brief: (§3)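 Single iv dose of 10 mg/kg to mice, vehicle DMSO/Tween 80/normal saline. Clearance and half-life were derived from plasma concentration-time data. Average of three runs.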
# [10] = Half life in mouse at 10 mg/kg, iv; type: ADME, organism-based; design: dose 10 mg/kg, route intravenous; settings: in vivo; method in brief: as §3
# [11] = Tmax in mouse at 20 mg/kg, po; type: ADME, organism-based; design: dose 20 mg/kg, route oral; settings: in vivo
# [12] = AUC (0 to infinity) in mouse at 20 mg/kg, po; type: ADME, organism-based; design: dose 20 mg/kg, route oral, time infinity; settings: plasma
# Method in brief: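 Mice dosed orally at 20 mg/kg in DMSO/Tween 80/normal saline vehicle; plasma concentration-time profile used to derive AUC0-∞. Values are the average of three runs.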
# [13] = Cmax in mouse at 20 mg/kg, po; type: ADME, organism-based; design: dose 20 mg/kg, route oral; settings: in vivo
# Method in brief: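 Oral 20 mg/kg single dose to mice, vehicle DMSO/Tween 80/normal saline. Cmax was read from the plasma concentration-time profile. Average of three runs.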
# [14] = Volume of distribution at steady state in mouse at 10 mg/kg, iv; type: ADME, organism-based; design: dose 10 mg/kg, route intravenous; settings: in vivo, read-out: Vdss
# [15] = Oral bioavailability in mouse at 20 mg/kg; type: ADME, organism-based; settings: in vivo
# [16] = Clearance in mouse at 2.5 mg/kg, iv; type: ADME, organism-based; design: dose 2.5 mg/kg, route intravenous; settings: in vivo
# Method in brief: (§4)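 Single iv dose to mice in DMSO/Tween 80/normal saline vehicle, reduced to 2.5 mg/kg because of poor solubility. Clearance and half-life were taken from plasma concentration-time data. Average of three runs.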
# [17] = Volume of distribution at steady state in mouse at 2.5 mg/kg, iv; type: ADME, organism-based; design: dose 2.5 mg/kg, route intravenous; settings: in vivo, read-out: Vdss
# [18] = Half life in mouse at 2.5 mg/kg, iv; type: ADME, organism-based; design: dose 2.5 mg/kg, route intravenous; settings: in vivo; method in brief: as §4
compound,measurement,setting,value
CN1CCN(c2cnc3cccc(OCc4cccc(C#N)c4)c3c2)CC1,pIC50,[1],4.91
CCN1CCN(c2cnc3cc(C(F)(F)F)cc(NCc4ccc(F)cc4)c3c2)CC1,pIC50,[1],5.00
CN1CCN(c2cnc3cccc(OC(=O)c4cccn(-c5ccc(F)cc5)c4=O)c3c2)CC1,inhibition,[2],12.6%
CC(C)(C)OC(=O)N1CCN(c2cnc3cc(C(F)(F)F)cc(NCc4cccc([N+](=O)[O-])c4)c3c2)CC1,pIC50,[1],7.97
CC(=O)N1CCN(c2cnc3cccc(NC(=S)Nc4cccc([N+](=O)[O-])c4)c3c2)CC1,inhibition,[2],13.9%
CN1CCN(c2cnc3cccc(-c4cccc([N+](=O)[O-])c4)c3c2)CC1,pIC50,[1],5.64
CN1CCN(c2cnc3cccc(NCc4cccc([N+](=O)[O-])c4)c3c2)CC1,pIC50,[1],6.78
CN1CCN(c2cnc3cccc(OC(=O)c4cccc([N+](=O)[O-])c4)c3c2)CC1,inhibition,[2],7.3%
CN1CCN(c2cnc3cccc(OCc4cccc(F)c4)c3c2)CC1,inhibition,[2],25.8%
CN1CCN(c2cnc3cc(C(F)(F)F)cc(NCc4cccnc4)c3c2)CC1,pIC50,[1],6.80
CN1CCN(c2cnc3cc(C(F)(F)F)cc(NS(=O)(=O)c4cccc([N+](=O)[O-])c4)c3c2)CC1,pIC50,[1],7.00
O=[N+]([O-])c1cccc(CNc2cc(C(F)(F)F)cc3ncc(N4CCCCC4)cc23)c1,pIC50,[1],8.47
CCN1CCN(c2cnc3cc(C(F)(F)F)cc(NCc4cccc(C#N)c4)c3c2)CC1,pIC50,[1],8.25
CN1CCN(c2cnc3cccc(NS(=O)(=O)c4cccc([N+](=O)[O-])c4)c3c2)CC1,pIC50,[1],5.46
CN1CCN(c2cnc3cccc(NC(=O)Nc4cccc([N+](=O)[O-])c4)c3c2)CC1,inhibition,[2],25.2%
Cc1[nH]c(/C=C2\C(=O)Nc3ccc(S(=O)(=O)N(C)c4cccc(Cl)c4)cc32)c(C)c1C(=O)N1CCN(C)CC1,pIC50,NIH3T3 [3],≤ 4.30
same,pIC50,MCF7,5.21
same,pIC50,SNU-5,6.10
same,pIC50,BaF3 [4],6.28
same,pIC50,NIH3T3 [5],5.19
same,pIC50,MDA-MB-231,4.96
same,pIC50,NCI-H441,4.89
same,pIC50,[1],7.85
same,pIC50,BXPC-3,4.80
same,pIC50,SNU1,5.15
same,pIC50,MKN-45,5.89
same,pIC50,NCI-H1993,5.14
same,pIC50,BaF3 [6],5.19
CN1CCN(c2cnc3cccc(NC(=O)c4cccn(-c5ccc(F)cc5)c4=O)c3c2)CC1,pIC50,[1],5.28
O=[N+]([O-])c1cccc(CNc2cc(C(F)(F)F)cc3ncc(N4CCNCC4)cc23)c1,pIC50,[1],8.66
CN1CCN(c2cnc3cc(NCc4cccc([N+](=O)[O-])c4)cc(C(F)(F)F)c3c2)CC1,inhibition,[2],8.9%
CN1CCN(c2cnc3cccc(-c4ccc5ccccc5c4)c3c2)CC1,pIC50,[1],5.24
CN1CCN(c2cnc3cccc(-c4cccs4)c3c2)CC1,pIC50,[1],4.84
CN1CCN(c2cnc3cc(C(F)(F)F)cc(OCc4cccc([N+](=O)[O-])c4)c3c2)CC1,pIC50,[1],8.57
CC(=O)N1CCN(c2cnc3cccc(NS(=O)(=O)c4cccc([N+](=O)[O-])c4)c3c2)CC1,pIC50,[1],5.59
CN1CCN(c2cnc3cccc(-c4ccc(F)cc4)c3c2)CC1,inhibition,[2],29.9%
O=[N+]([O-])c1cccc(CNc2cc(C(F)(F)F)cc3ncc(N4CCN(S(=O)(=O)C5CC5)CC4)cc23)c1,pIC50,NIH3T3 [3],≤ 4.30
same,pIC50,BaF3 [4],6.30
same,pIC50,NIH3T3 [5],5.85
same,inhibition,[7],Dose-dependent effect
same,pIC50,[1],9.08
same,inhibition,[8],Dose-dependent effect
same,pIC50,BaF3 [6],≤ 4.30
CN1CCN(c2cnc3cccc(OS(=O)(=O)c4cccc([N+](=O)[O-])c4)c3c2)CC1,pIC50,[1],5.92
CN1CCN(c2cnc3cccc(OCc4cccc([N+](=O)[O-])c4)c3c2)CC1,pIC50,[1],6.85
COC(=O)N1CCN(c2cnc3cc(C(F)(F)F)cc(NCc4cccc([N+](=O)[O-])c4)c3c2)CC1,pIC50,[1],7.37
O=C(O)CN1CCN(c2cnc3cc(C(F)(F)F)cc(NCc4cccc([N+](=O)[O-])c4)c3c2)CC1,pIC50,[1],8.36
CN1CCN(c2cnc3cccc(NC(=S)Nc4cccc([N+](=O)[O-])c4)c3c2)CC1,inhibition,[2],12.4%
CC(=O)N1CCN(c2cnc3cccc(NC(=O)Nc4cccc([N+](=O)[O-])c4)c3c2)CC1,pIC50,[1],4.65
CCOC(=O)CN1CCN(c2cnc3cc(C(F)(F)F)cc(NCc4cccc([N+](=O)[O-])c4)c3c2)CC1,clearance,[9],40.5 mL/min/kg
same,pIC50,NIH3T3 [3],≤ 4.30
same,half-life,[10],1.13 h
same,Tmax,[11],0.5 h
same,AUC(0-inf),[12],700 ng·h/mL
same,pIC50,BaF3 [4],5.85
same,pIC50,NIH3T3 [5],5.23
same,inhibition,[7],Dose-dependent effect
same,Cmax,[13],279 ng/mL
same,Vd,[14],1.36 L/kg
same,pIC50,[1],9.11
same,inhibition,[8],Dose-dependent effect
same,bioavailability,[15],8.2%
same,pIC50,BaF3 [6],4.85
CCN1CCN(c2cnc3cc(C(F)(F)F)cc(NCc4cccc([N+](=O)[O-])c4)c3c2)CC1,pIC50,NIH3T3 [3],4.88
same,pIC50,BaF3 [4],6.43
same,pIC50,NIH3T3 [5],5.59
same,inhibition,[7],Dose-dependent effect
same,pIC50,[1],9.00
same,inhibition,[8],Dose-dependent effect
same,pIC50,BaF3 [6],5.00
O=[N+]([O-])c1cccc(CNc2cc(C(F)(F)F)cc3ncc(N4CCOCC4)cc23)c1,pIC50,NIH3T3 [3],≤ 4.30
same,pIC50,BaF3 [4],5.38
same,pIC50,NIH3T3 [5],5.40
same,inhibition,[7],Dose-dependent effect
same,pIC50,[1],9.14
same,inhibition,[8],Dose-dependent effect
same,pIC50,BaF3 [6],≤ 4.30
CCN1CCN(c2cnc3cc(NCc4cccc([N+](=O)[O-])c4)cc(C(F)(F)F)c3c2)CC1,inhibition,[2],46.6%
CN1CCN(c2cnc3cc(C(F)(F)F)cc(NCc4cccc(F)c4)c3c2)CC1,pIC50,[1],6.35
CCN1CCN(c2cnc3cc(C(F)(F)F)cc(NCc4cccc(O)c4)c3c2)CC1,pIC50,[1],6.64
CC(=O)N1CCN(c2cnc3cccc(NCc4cccc([N+](=O)[O-])c4)c3c2)CC1,pIC50,[1],6.96
CN1CCN(c2cnc3cccc(-c4cccc(O)c4)c3c2)CC1,inhibition,[2],30.7%
CN1CCN(c2cnc3cccc(-c4ccco4)c3c2)CC1,pIC50,[1],4.90
CS(=O)(=O)N1CCN(c2cnc3cc(C(F)(F)F)cc(NCc4cccc([N+](=O)[O-])c4)c3c2)CC1,pIC50,NIH3T3 [3],≤ 4.30
same,Tmax,[11],1.33 h
same,AUC(0-inf),[12],366 ng·h/mL
same,pIC50,BaF3 [4],5.06
same,pIC50,NIH3T3 [5],5.66
same,inhibition,[7],Dose-dependent effect
same,clearance,[16],43.3 mL/min/kg
same,Cmax,[13],59.3 ng/mL
same,pIC50,[1],9.09
same,Vd,[17],1.72 L/kg
same,half-life,[18],0.97 h
same,inhibition,[8],Dose-dependent effect
same,bioavailability,[15],3.7%
same,pIC50,BaF3 [6],≤ 4.30
